Assay results reported in ChEMBL document CHEMBL2176896, “Phthalazine derivatives containing imidazole rings behave as Fe-SOD inhibitors and show remarkable anti-T. cruzi activity in immunodeficient-mouse mode of infection” (J Med Chem, 2012).
Calls of active or inactive are those of the source. No cut-off for these calls is given here.

Experiments:
[1] = test system: Trypanosoma cruzi; assay: (§1) Antitrypanosomal activity against Trypanosoma cruzi IRHOD/VO/2008/SN3 metacyclic forms infected in BALB/c mouse model of chronic Chagas disease subjected to 3 cycles of immunosuppression with 50 mg/kg cyclophosphamide monohydrate for 3 consecutive weeks assessed as change in IgG absorbance level at 5 mg/kg/day, ip administered for 5 consecutive days starting on day 7 post infection until day 12 post infection and measured on day 150 post infection by ELISA; assay type: functional
Summary of the method: (§2)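 Infected, treated mice (ip 5 or 15 mg/kg/day, days 7–12 pi) kept to day 120. Half then given three 4-day cycles of cyclophosphamide at 50 mg/kg with 3-day gaps; the rest left untreated. Serum IgG measured by ELISA on parasite-excreted Fe-SOD antigen: 1:100 serum, anti-IgG peroxidase 1:1000, OPD, A492, in triplicate. Reported as immunosuppressed minus non-immunosuppressed OD.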

[2] = test system: Trypanosoma cruzi; assay: Antitrypanosomal activity against Trypanosoma cruzi IRHOD/VO/2008/SN3 metacyclic forms infected in african green monkey Vero cells assessed as inhibition of trypomastigotes level at IC25 level 0.5 to 10 days; assay type: functional
Summary of the method: (§3)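 Vero cells in RPMI infected with metacyclic forms at 10:1. Compounds added at IC25 immediately after infection for 12 h at 37 °C, 5% CO2, then washed off. Cultures grown 10 days with fresh medium every 48 h. Giemsa slides scored for % infected cells and amastigotes per cell (>100 cells); trypomastigotes in medium counted. Mean of four.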

[3] = Inhibition of Trypanosoma cruzi IRHOD/VO/2008/SN3 epimastigotes Iron superoxide dismutase by spectrophotometry
Summary of the method: (§4)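 Enzyme from sonicated parasites in STE buffer, pH 7.8, or human erythrocyte CuZn-SOD. Activity measured as NBT reduction by superoxide (Beyer–Fridovich): methionine, NBT, Triton X-100 and riboflavin, with A560 read before and after 10 min of light. Compounds tested at 1–100 μM. Mean of five; IC50 by linear regression from Kc.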

[4] = test system: Trypanosoma cruzi; assay: (§5) Antitrypanosomal activity against Trypanosoma cruzi IRHOD/VO/2008/SN3 metacyclic forms infected in BALB/c mouse model of acute Chagas disease assessed as reduction parasitemia at 5 mg/kg/day, ip administered for 5 consecutive days starting on day 7 post infection until day 12 post infection and measured on day 25 post infection; assay type: functional, organism-based
Summary of the method: (§6)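 Groups of six female BALB/c mice (6–8 weeks, 25–30 g) inoculated ip with 5 × 10^5 metacyclic trypomastigotes. Dosed ip at 5 or 15 mg/kg/day on days 7–12 pi; untreated infected controls. Mandibular-vein blood (5 μL in 495 μL PBS) counted every 3 days for 40 days in a Neubauer chamber, as parasites/mL.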

[5] = test system: Trypanosoma cruzi; assay: Antitrypanosomal activity against Trypanosoma cruzi IRHOD/VO/2008/SN3 metacyclic forms infected in BALB/c mouse model of acute Chagas disease assessed as reduction in parasitemia level at 15 mg/kg/day, ip administered for 5 consecutive days starting on day 7 post infection until day 12 post infection and measured on day 15 post infection relative to untreated control; assay type: functional; design: scale not given: the % may be the effect or the level left; conditions: route intraperitoneal; summary of the method: as §6
[6] = Toxicity against african green monkey Vero cells; assay type: cell-based, Chlorocebus sabaeus
[7] = Selectivity index, ratio of IC50 for african green monkey Vero cells to IC50 for Trypanosoma cruzi IRHOD/VO/2008/SN3 intracellular amastigotes; assay type: toxicity, cell-based; conditions: read-out: Ratio IC50
[8] = test system: Trypanosoma cruzi; assay: as §5, with “at 15” for “at 5”, “day 40” for “day 25”; assay type: functional; design: scale not given: the % may be the effect or the level left; conditions: route intraperitoneal; summary of the method: as §6
[9] = test system: Trypanosoma cruzi; assay: Induction of ultrastructural modifications in Trypanosoma cruzi Maracay at IC25 level incubated for 96 hrs by transmission electron microscopy; assay type: functional, organism-based
Summary of the method: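 Maracay epimastigotes at 5 × 10^5 cells/mL exposed at IC25 for 96 h. Pellets washed in PBS, fixed in 2% paraformaldehyde/glutaraldehyde in 0.05 M cacodylate (pH 7.4) for 4 h at 4 °C, then examined by TEM.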

[10] = test system: Trypanosoma cruzi; assay: Antitrypanosomal activity against Trypanosoma cruzi IRHOD/VO/2008/SN3 metacyclic forms infected in african green monkey Vero cells assessed as inhibition of infection rate at IC25 level 0.5 to 10 days; assay type: functional; summary of the method: as §3
[11] = Selectivity index, ratio of IC50 for african green monkey Vero cells to IC50 for Trypanosoma cruzi IRHOD/VO/2008/SN3 axenic amastigotes; assay type: toxicity, cell-based; conditions: Vero cells versus Trypanosoma cruzi axenic amastigotes, read-out: Ratio IC50
[12] = Selectivity index, ratio of IC50 for african green monkey Vero cells to IC50 for Trypanosoma cruzi IRHOD/VO/2008/SN3 blood trypomastigotes; assay type: toxicity, cell-based; conditions: Vero cells versus Trypanosoma cruzi blood trypomastigotes, read-out: Ratio IC50
[13] = test system: Trypanosoma cruzi; assay: Antitrypanosomal activity against Trypanosoma cruzi IRHOD/VO/2008/SN3 […] amastigotes infected in african green monkey Vero cells incubated for 72 hrs; assay type: functional, organism-based; conditions: IRHOD/VO/2008/SN3, Vero
[14] = test system: Trypanosoma cruzi; assay: Effect on glucose metabolism in Trypanosoma cruzi IRHOD/VO/2008/SN3 epimastigotes assessed as excreted ethanol level at IC25 level incubated for 96 hrs at 28 degC by [1H]NMR spectroscopy
[15] = test system: Trypanosoma cruzi; assay: Antitrypanosomal activity against Trypanosoma cruzi IRHOD/VO/2008/SN3 metacyclic forms infected in african green monkey Vero cells assessed as inhibition of intracellular amastigotes replication at IC25 level 0.5 to 10 days; assay type: functional; summary of the method: as §3
[16] = test system: Trypanosoma cruzi; assay: as §1, with “as parasitemia reactivation” for “as change in IgG absorbance”, “at 15” for “at 5”, “infection” for “infection by ELISA”; assay type: functional
Summary of the method: (§7)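 Female BALB/c mice (6–8 wk, 25–30 g), six per group, were infected ip with 5 × 10^5 metacyclic trypomastigotes from infected mouse blood and dosed ip daily on days 7–12 pi. From day 120 pi a subgroup got three 4-day cycles of cyclophosphamide 50 mg/kg, 3 days apart. Parasites were counted by Neubauer chamber the day after cycle three in 5 μL mandibular-vein blood (1:100 PBS). Reactivation was scored against the matching non-immunosuppressed group; three experiments.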

[17] = test system: Trypanosoma cruzi; assay: Effect on glucose metabolism in Trypanosoma cruzi IRHOD/VO/2008/SN3 epimastigotes assessed as excreted acetate level at IC25 level incubated for 96 hrs at 28 degC by [1H]NMR spectroscopy
[18] = Selectivity index, ratio of IC50 for african green monkey Vero cells to IC50 for Trypanosoma cruzi IRHOD/VO/2008/SN3 epimastigotes; assay type: toxicity, cell-based; conditions: Vero cells versus Trypanosoma cruzi epimastigotes, read-out: Ratio IC50
[19] = test system: Trypanosoma cruzi; assay: Antitrypanosomal activity against Trypanosoma cruzi IRHOD/VO/2008/SN3 isolated from mouse blood trypomastigotes incubated for 24 hrs; assay type: functional, organism-based; conditions: IRHOD/VO/2008/SN3, Blood
Summary of the method: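 Blood from BALB/c mice 7 days post-infection, drawn by cardiac puncture into 3.8% citrate (7:3). Compounds in PBS at 10, 25 and 50 μM final, mixed with infected blood (~1 × 10^6 parasites/mL). Shaken 10 min at room temperature, held 24 h at 4 °C. Parasites counted at 1:100 dilution against a PBS control.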

[20] = test system: Trypanosoma cruzi; assay: Antitrypanosomal activity against Trypanosoma cruzi IRHOD/VO/2008/SN3 intracellular amastigotes infected in african green monkey Vero cells incubated for 72 hrs; assay type: functional, organism-based; conditions: IRHOD/VO/2008/SN3, Vero
Summary of the method: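 Vero cells (1 × 10^4/well) grown 2 days on coverslips, then infected with metacyclic forms at 10:1 for 24 h at 37 °C. Extracellular parasites washed off. Compounds at 1–100 μM for 72 h in RPMI with 10% FBS. Amastigotes counted on methanol-fixed, Giemsa-stained slides against untreated cultures. Mean of four determinations; IC50.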

[21] = test system: Trypanosoma cruzi; assay: Inhibition of Trypanosoma cruzi IRHOD/VO/2008/SN3 epimastigotes Iron superoxide dismutase at 50 uM by spectrophotometry; summary of the method: as §4
[22] = test system: Trypanosoma cruzi; assay: as §1, with “parasitemia reactivation” for “change in IgG absorbance”, “infection” for “infection by ELISA”; assay type: functional; summary of the method: as §7
[23] = molecular target: Superoxide dismutase [Cu-Zn] (Homo sapiens, UniProt P00441); assay: Inhibition of SOD1 in human erythrocytes by spectrophotometry; assay type: cell-based; summary of the method: as §4
Chain of Superoxide dismutase [Cu-Zn] (P00441 whole entry): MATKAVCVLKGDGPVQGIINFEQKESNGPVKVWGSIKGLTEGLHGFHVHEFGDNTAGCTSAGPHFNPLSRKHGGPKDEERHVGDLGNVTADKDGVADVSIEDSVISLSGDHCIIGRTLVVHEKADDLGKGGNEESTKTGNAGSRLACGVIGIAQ

[24] = test system: Trypanosoma cruzi; assay: Effect on glucose metabolism in Trypanosoma cruzi IRHOD/VO/2008/SN3 epimastigotes assessed as excreted L-lactate level at IC25 level incubated for 96 hrs at 28 degC by [1H]NMR spectroscopy
[25] = test system: Trypanosoma cruzi; assay: Effect on glucose metabolism in Trypanosoma cruzi IRHOD/VO/2008/SN3 epimastigotes assessed as excreted L-alanine level at IC25 level incubated for 96 hrs at 28 degC by [1H]NMR spectroscopy
[26] = Selectivity index, ratio of IC50 for SOD1 in human erythrocytes to IC50 for Trypanosoma cruzi IRHOD/VO/2008/SN3 epimastigotes Iron superoxide dismutase; assay type: cell-based
[27] = test system: Trypanosoma cruzi; assay: Antitrypanosomal activity against Trypanosoma cruzi IRHOD/VO/2008/SN3 epimastigotes incubated for 72 hrs; conditions: IRHOD/VO/2008/SN3, 72 h
[28] = test system: Trypanosoma cruzi; assay: Effect on glucose metabolism in Trypanosoma cruzi IRHOD/VO/2008/SN3 epimastigotes assessed as excreted succinate level at IC25 level incubated for 96 hrs at 28 degC by [1H]NMR spectroscopy
[29] = test system: Trypanosoma cruzi; assay: as §5, with “15 to 20” for “25”; assay type: functional; summary of the method: as §6
[30] = test system: Trypanosoma cruzi; assay: (§8) Toxicity in Trypanosoma cruzi IRHOD/VO/2008/SN3 metacyclic forms infected BALB/c mouse model of acute Chagas disease assessed as mortality incidence at 5 mg/kg/day, ip administered for 5 consecutive days starting on day 7 post infection until day 12 post infection and measured 40 days post infection; assay type: organism-based; design: route intraperitoneal; conditions: in vivo, 960 h
Summary of the method: (§9)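 Female BALB/c mice (6–8 wk, 25–30 g), six per group, were infected ip with 5 × 10^5 metacyclic trypomastigotes from infected mouse blood. Once infection was confirmed, compound was given ip daily on days 7–12 pi. An infected untreated group served as control. Deaths were recorded during treatment, and parasitemia was counted in mandibular-vein blood every 3 days up to day 40 pi.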

[31] = test system: Trypanosoma cruzi; assay: as §1, with “at 15” for “at 5”; assay type: functional; summary of the method: as §2
[32] = test system: Trypanosoma cruzi; assay: as §5, with “40” for “25”; assay type: functional; design: scale not given: the % may be the effect or the level left; conditions: route intraperitoneal; summary of the method: as §6
[33] = as §8; assay type: organism-based; design: route intraperitoneal; conditions: BALB/c, in vivo, read-out: Activity; summary of the method: as §9

SMILES | inhibition (INH) [2] [%] | IC50 [3] [µM] | IC50 [6] [µM] | selectivity ratio [7] | Activity [9] | inhibition (INH) [10] [%] | selectivity ratio [11] | selectivity ratio [12] | IC50 [13] [µM] | Activity [14] | inhibition (INH) [15] [%] | Activity [17] [%] | selectivity ratio [18] | IC50 [19] [µM] | IC50 [20] [µM] | IC50 [23] [µM] | Activity [24] [%] | Activity [25] | Ratio IC50 [26] | IC50 [27] [µM] | further results
Clc1nnc(NCCc2c[nH]cn2)c2ccccc12 | 85.1 | 12.9 | 427 | 45.5 | Active | 83.9 | 42.3 | 46.5 | 10.1 | -12% | 62.9 | -21 | 49.1 | 9.2 | 9.4 | 71.5 | -33 | -13% | 5.5 | 8.7 | deltaA [1]: 0.0103; Activity [4]: Active; Activity [5]: 59%; Activity [8]: 74%; Activity [16]: 4%; inhibition [21]: 100%; Activity [22]: 9%; Activity [28]: inactive; Activity [29]: Active; Activity [30]: Non-toxic; deltaA [31]: 0.0067
c1ccc2c(NCCCn3ccnc3)nnc(NCCCn3ccnc3)c2c1 | 57.8 | 41.7 | 302 | 18.2 | Active | 51.5 | 24.2 | 17.8 | 12.4 | inactive | 41.1 | -21 | 17.3 | 16.9 | 16.6 | 66 | -24 | inactive | 1.6 | 17.4 | Activity [28]: inactive
c1ccc2c(NCCc3c[nH]cn3)nnc(NCCc3c[nH]cn3)c2c1 | 63.8 | 48 | – | – | Active | 65.1 | – | – | 15.2 | inactive | 48.7 | -10 | – | 22.5 | 18.1 | – | -15 | inactive | 2.6 | 13 | Activity [28]: inactive
c1ccc2c(NCCc3cnc[nH]3)nnc(NCCc3cnc[nH]3)c2c1 | – | – | 324 | 17.9 | – | – | 21.3 | 14.4 | – | – | – | – | 24.9 | – | – | 125 | – | – | – | – | –
O=C(Cn1ccnc1[N+](=O)[O-])NCc1ccccc1 [BENZNIDAZOLE] | 41.6 | – | – | – | – | 39.4 | – | – | 18.9 | – | 12.5 | – | – | 16.4 | – | – | – | – | – | 15.9 | Activity [4]: Active; Activity [32]: 16.7%; Activity [22]: 36%; Activity ([29]; route intraperitoneal): 15.3%; mortality at 960 h [33]: 20%
Clc1nnc(NCCCn2ccnc2)c2ccccc12 | 73.9 | 14.4 | 437 | 49.1 | Active | 80.3 | 41.2 | 42.8 | 10.6 | -16% | 55.8 | -54 | 49.6 | 10.2 | 8.9 | 83.1 | -38 | -27% | 5.8 | 8.8 | deltaA [1]: 0.0143; Activity [4]: Active; Activity [5]: 64%; Activity [8]: 61%; Activity [16]: 8%; inhibition [21]: 100%; Activity [22]: 21%; Activity [28]: inactive; Activity [29]: Active; Activity [30]: Non-toxic; deltaA [31]: 0.0096
